Compound activity deposited in PubChem by Johns Hopkins Ion Channel Center.
Shown are actives, neighbours in structure and some others; about 3.8% of the full set was active somewhere.
KCNQ1 pot: human KCNQ1 channel potentiation or activation | P51787 | CHO-K1 KCNQ1, thallium flux FluxOR fluorescence; stronger effect = higher value | B-score at 10 µM | 0.35% of 310,000 active | AID 2648;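 active = fluorescence ratio B-score, a plate-corrected score, at least three library SD, with initial intensity B-score within 5 SD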
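Schedule – 37 °C overnight plating, 90-min dark dye load, 20-min compound pretreatment · System – stable KCNQ1 CHO-K1 line · Probe or stimulus – thallium- and potassium-containing depolarizing buffer · Measured by – kinetic FluxOR fluorescence, 10 s baseline plus 110 s post-stimulus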
Kir21 block: Kir2.1 (mouse) channel inhibition. 0.85% of 310,000 active. HEK293-Kir2.1, FluxOR thallium flux fluorescence; stronger effect = lower value. B-score at 10 µM;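 active = fluorescence ratio B-score at or below minus 3 SD of library scores, with starting-brightness B-score within 2 SD, cut at about -4.2 in these data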;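 note: channel flux triggered by added potassium and thallium sulfate stimulus; B-score of peak minus minimum fluorescence over baseline after thallium stimulus; more negative B-score means stronger Kir2.1 block with less thallium influx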
KCNQ1 inh: human KCNQ1 channel inhibition; CHO-K1 KCNQ1, FluxOR thallium flux fluorescence; stronger effect = higher value; B-score at 10 µM; 1.3% of 310,000 active; AID 2642;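 active = compounds whose thallium flux B-score, printed positive for inhibition, exceeds three library SD while starting fluorescence stays within three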;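 note: channel opened by potassium depolarization with thallium stimulus after 20 min compound exposure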
KCNK3 block: human KCNK3 channel inhibition, primary screen. 0.84% of 340,000 active. AID 602410. B-score at 10 µM. CHO-KCNK3 thallium flux, FluxOR fluorescence; stronger effect = lower value. O14649;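 active = B-score under library mean minus 4 SD, starting fluorescence ratio at most library mean plus 5 SD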;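 note: more negative B-score means stronger inhibition of thallium flux through KCNK3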
hERG rescue: hERG (human) protection from proarrhythmic block | 0.51% of 310,000 active | CHO-hERG, FluxOR thallium flux, dofetilide IC70 present | activation (rescue from dofetilide block), less the hit threshold, % at 10 µM | AID 1511;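 active = activation above the mean of controls blocked by dofetilide plus 5 SD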;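 note: thallium influx through hERG after potassium depolarization seen as dye fluorescence rise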
Target sequence (Q12809 whole entry, looked up): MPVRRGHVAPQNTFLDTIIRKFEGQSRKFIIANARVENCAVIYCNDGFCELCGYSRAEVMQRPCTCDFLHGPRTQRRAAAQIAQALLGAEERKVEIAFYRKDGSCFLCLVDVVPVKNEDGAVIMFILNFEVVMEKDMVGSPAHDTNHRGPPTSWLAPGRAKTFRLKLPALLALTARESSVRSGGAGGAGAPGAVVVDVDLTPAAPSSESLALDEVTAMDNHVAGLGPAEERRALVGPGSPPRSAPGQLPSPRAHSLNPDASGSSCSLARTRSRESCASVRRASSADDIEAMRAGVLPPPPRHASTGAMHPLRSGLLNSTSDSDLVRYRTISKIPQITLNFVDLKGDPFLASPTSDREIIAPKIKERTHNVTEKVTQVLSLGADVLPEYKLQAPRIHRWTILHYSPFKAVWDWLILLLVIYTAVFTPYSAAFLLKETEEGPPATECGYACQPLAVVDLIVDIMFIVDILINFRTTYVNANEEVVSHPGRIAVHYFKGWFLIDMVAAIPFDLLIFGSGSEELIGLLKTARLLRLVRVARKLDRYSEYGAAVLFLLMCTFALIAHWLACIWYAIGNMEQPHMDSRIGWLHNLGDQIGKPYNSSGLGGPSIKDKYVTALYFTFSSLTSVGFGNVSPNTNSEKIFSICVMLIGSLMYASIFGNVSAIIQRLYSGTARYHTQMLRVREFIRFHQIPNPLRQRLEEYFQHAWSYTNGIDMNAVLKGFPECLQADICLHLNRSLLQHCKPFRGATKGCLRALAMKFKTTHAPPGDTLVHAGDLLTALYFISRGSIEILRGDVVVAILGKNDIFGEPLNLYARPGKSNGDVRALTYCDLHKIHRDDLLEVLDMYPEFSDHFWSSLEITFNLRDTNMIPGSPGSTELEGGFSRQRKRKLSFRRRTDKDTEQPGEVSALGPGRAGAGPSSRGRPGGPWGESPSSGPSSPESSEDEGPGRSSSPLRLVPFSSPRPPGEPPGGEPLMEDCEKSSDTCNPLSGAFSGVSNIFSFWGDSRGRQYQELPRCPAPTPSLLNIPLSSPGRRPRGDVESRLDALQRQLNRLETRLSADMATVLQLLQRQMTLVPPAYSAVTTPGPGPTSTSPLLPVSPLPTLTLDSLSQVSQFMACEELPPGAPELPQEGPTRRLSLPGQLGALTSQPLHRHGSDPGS
KCNK9 inh: blocks the human KCNK9 two-pore domain potassium channel; B-score at 10 µM; 1.2% of 310,000 active; Q9NPC2; HEK293 KCNK9, FluxOR thallium flux fluorescence; stronger effect = lower value;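 active = ratio B-score over 3 SD below the library mean, with starting fluorescence within 5 SD of its mean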;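 note: negative B-score means less thallium flux so channel inhibition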
KCNK9 block conf: human KCNK9 inhibitor confirmation | HEK293 KCNK9 cells, FluxOR thallium flux fluorescence | inhibition, % at 10 µM | shares compounds with KCNK9 inh | AID 492992 | 43% of 4,900 active;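 active = thallium signal inhibited by more than 5 SD of the compound-free buffer control wells, on both duplicate plates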
Kir21 sel: mouse Kir2.1 off-target activity of KCNK9 modulators; shares compounds with KCNK9 inh; Kir2.1 cells, FluxOR thallium flux fluorescence; inhibition, % at 10 µM; 4% of 4,900 active;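 active = thallium signal drop more than 5 SD beyond the mean of the no-compound control wells, seen in both duplicate plates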;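 note: signal is fluorescence rise after thallium addition divided by baseline fluorescence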
HEK293 Tl ctr: second check of KCNK9 modulator effects in non-induced HEK293 cells; shares compounds with KCNK9 inh; FluxOR thallium flux; inhibition, % at 10 µM; 40% of 4,900 active;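 active = thallium signal drop beyond 5 SD of the untreated control mean, on both duplicate plates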
Large screens that a line does not name were inactive (follow-up assays come after a bar, where shown).

Cc1cnc(C(=O)N2CCCC(N3CCN(c4ccccc4C)CC3)C2)cn1 (stereo unspecified)	none
COc1ccc(N2C(=O)CSC23C(=O)N2CCCc4cccc3c42)cc1 (stereo unspecified)	none
CCc1cccc2c(C(=O)Cn3nnc(-c4ccc(OC)c(OC)c4)n3)c[nH]c12	none
Cc1c(NC(=O)C(C)OC(=O)c2ccc(Br)o2)c(=O)n(-c2ccccc2)n1C (stereo unspecified)	none
Cc1ccc(S(=O)(=O)N2CCC(C(=O)N/N=C/c3ccccc3[N+](=O)[O-])CC2)cc1	none
Cc1ccc(NC(=O)CN2C(=O)S/C(=C/c3ccc(-c4cccc(C(=O)O)c4)o3)C2=O)cc1	none (no result: KCNQ1 pot, Kir21 block, KCNQ1 inh, hERG rescue, KCNK9 inh)
CCCNC(=O)c1onc(CSc2ccc(Cl)cc2)c1C(=O)NC(C)C	none | KCNK9 block conf inactive | Kir21 sel inactive | HEK293 Tl ctr inactive
NC(=O)COC(=O)c1c2c(nc3ccccc13)CCCCC2	none
COc1ccc(NC(=O)CN2C(=O)NC3(CCCCCC3)C2=O)cc1Cl	none (no result: KCNQ1 pot, Kir21 block, KCNQ1 inh, hERG rescue, KCNK9 inh)
COc1cccc(CN(C)C(c2ccccc2)c2ccccc2)c1OC	KCNK9 inh -8.2 | KCNK9 block conf inactive | Kir21 sel inactive | HEK293 Tl ctr inactive
COc1cccc(Oc2ccc(C(F)(F)F)cc2N)c1	KCNK9 inh -8.4 | KCNK9 block conf 54% | Kir21 sel inactive | HEK293 Tl ctr 32%
Fc1ccc(N2CCN(Cc3cn[nH]c3-c3ccccc3)CC2)cc1	none
COC(=O)C1=C(C)NC(=O)NC1c1ccc(-c2ccc(Cl)cc2)o1 (stereo unspecified)	none
O=C(NCc1ccccc1)c1onc(CSc2ccc(F)cc2)c1C(=O)NCc1ccccc1	none | KCNK9 block conf inactive | Kir21 sel inactive | HEK293 Tl ctr inactive
CCN(C[C@H]1N[C@@](C)(C(=O)OC)[C@H]2C(=O)N(C)C(=O)[C@@H]12)S(=O)(=O)c1ccc(F)cc1	none (no result: KCNQ1 pot, Kir21 block, KCNQ1 inh, hERG rescue, KCNK9 inh)
Cc1ccccc1N1CCN(C2CCCN(C(=O)c3noc4c3CCCC4)C2)CC1 (stereo unspecified)	none | KCNK9 block conf inactive | Kir21 sel inactive | HEK293 Tl ctr inactive
CCOC(=O)Nc1ccc2c(c1)N(C(=O)CN)c1ccccc1CC2	none
CCCCn1c(N)c(N(CC(C)C)C(=O)c2oc3ccc(OC)cc3c2C)c(=O)[nH]c1=O	none
CCCc1nc2sc3c(c2c(=O)n1NC(=O)c1ccco1)CC(C)(C)OC3	none
O=C(COc1ccccc1-c1ccccc1)Nc1ccc(S(=O)(=O)NCc2ccco2)cc1	none
Clc1ccc(N=c2ssnc2Cl)cc1	none
CNC(=O)/C(C#N)=C/c1c(N2CCN(c3cccc(Cl)c3)CC2)nc2c(C)cccn2c1=O	none
Cc1ccc(S(=O)(=O)c2cccc(S(=O)(=O)N3CCCC3)c2)cc1S(=O)(=O)N1CCCC1	KCNK9 inh -15.8 | KCNK9 block conf 31.5% | Kir21 sel inactive | HEK293 Tl ctr 26.0%
Cc1ccc(-n2nnnc2SCC(=O)c2cc(C)n(-c3cc(C)on3)c2C)c(C)c1	none
Cc1cccc(OCCCCCn2ccnc2)c1C	none | KCNK9 block conf inactive | Kir21 sel inactive | HEK293 Tl ctr inactive
Cc1ccc(C)c(Oc2cc(NN3CCCCC3)c([N+](=O)[O-])cc2[N+](=O)[O-])c1	KCNK9 inh -11 | KCNK9 block conf 32% | Kir21 sel inactive | HEK293 Tl ctr inactive
CCOC(=O)N1CCN(CC(O)COCCC23CC4CC(CC(C4)C2)C3)CC1 (stereo unspecified)	none
Cc1cccc(OCC(O)CN2CCNCC2)c1 (stereo unspecified)	none
COc1ccccc1-c1nnc(SCC(=O)N2CCCCC2)o1	none
CCOC(=O)CSc1nc(N)c2c3c(sc2n1)CCCC3	none
